The labels stand for the following.
B1: tRNA (parent)
chain: GUUCCGUUGGCGUAAUGGUAACGCGUCUCCCUCCUAAGGAGAAGACUGCGGGUUCGAGUCCCGUACGGAACG

Variants at the floor of the assay were thinned out.

We go through 167 variants from the RNAGym collection of RNA variant scans (doi:10.1126/science.aae0568).

The variants in the series derive from B1. The series is described as follows: yeast fitness relative to wild type (ratio to wild type); higher = fitter; tRNA-Arg(CCU), competitive growth, 37 C, YPD. The essentials: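 Variants of the tRNA-Arg(CCU) gene were chemically synthesised with a 3% per-site mutation rate across 69 sites and placed at the native genomic locus in Saccharomyces cerevisiae. Six parallel replicates of the pooled strains were competed in YPD at 37°C for 24 hours, and gene amplicons from the start and end populations were read by 100-nucleotide paired-end sequencing. Darwinian fitness relative to wild type was derived from changes in genotype frequencies. Genotypes required ≥ 100 starting reads, and estimates < 0.5 were set to 0.5.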
Take G9A C24G C34G C61U: the yeast fitness was at most 0.5.
In the case of G9A A21C C34A A43G it was at most 0.5; in that of G9A A45U G50A G58C, 0.975.
In the case of G9A A57G G67A it was 0.558; in that of G9A C22U A37G, at most 0.5; in that of G9A A21G C29G C34G, at most 0.5.
In the case of G9A A36U G39A A57G A69C it was at most 0.5; in that of G9A A40C U54C, 0.753; in that of G9A C11G A57U, at most 0.5.
For G9A A37C, the yeast fitness was found to be 0.918.
For the variant G9A C11A A69C, the yeast fitness is 0.567.
As for G9A A21U A36G A40C U47C, the yeast fitness is at most 0.5.
To G9A A37C U54C G67C belongs at most 0.5; to G9A C27A C49U C60U C62A A65G, at most 0.5.
In the case of G9A A21G C29G C34G A57U C62G it was at most 0.5.
As to G9A A21U C31G G63A C66A, the yeast fitness was at most 0.5.
To G9A A70C belongs 1.06; to G9A A70U, 0.875.
Consider G9A C11G G50C C61G A70C, for which the yeast fitness was at most 0.5.
In the case of G9A A20G it was 1.05; in that of G9A C11G U13C C27A C29U C62A, at most 0.5.
For G9A C24G C34G A43C, the yeast fitness is at most 0.5.
G9A C22A U26A G52C G67A: the yeast fitness was at most 0.5.
With G9A A57U C66U, the yeast fitness was determined as 0.548.
For G9A A45U, the yeast fitness amounted to 0.86.
Take G9A A45G: the yeast fitness amounted to 1.01.
In the case of G9A C11U A69C, the yeast fitness was 0.787.
To G9A A20G C49U belongs 0.847; to G9A C11G C22U A40G, at most 0.5; to G9A C24U G38A G48C, at most 0.5.
In the case of G9A C11U U47G C62G A69C it was at most 0.5.
In the case of G9A A36U it was 0.677; in that of G9A A36G, 1.03.
Regarding G9A C27G A40G G68A, the yeast fitness is at most 0.5.
To G9A A20G C30U G52A G68A belongs at most 0.5; to G9A A43G U59A, 0.535; to G9A C24G G41C C66G, at most 0.5.
As for G9A A15U A20G A65U, the yeast fitness was at most 0.5.
In the case of G9A C24A C66A it was at most 0.5.
In the case of G9A A45C U64C A65C it was 0.648; in that of G9A C11G A36U, at most 0.5.
To G9A C27G A40G belongs 0.53; to G9A C11G U32C A69C, at most 0.5; to G9A C24U C30G C34A C49G, at most 0.5.
Take G9A A45U C62A: the yeast fitness is at most 0.5.
To G9A A42G C61A belongs 0.611; to G9A C24G C30U A57G, at most 0.5; to G9A C11U C46G C62U C66U, at most 0.5.
Turning to G9A A36C G48A G67A, the yeast fitness was at most 0.5.
For the variant G9A A65G A70G, the yeast fitness came to 0.595.
In the case of G9A A37G A40U C49A A57U it was at most 0.5.
In the case of G9A C11G U19C G56A C60G it was 0.566.
As for G9A C24U U53A C66U, the yeast fitness is 0.529.
To G9A A69C belongs 1.05.
As for G9A A42C C55G, the yeast fitness is at most 0.5.
For G9A A37C A43C, the yeast fitness was found to be 0.524.
To G9A A45C C46G A57U belongs at most 0.5.
In the case of G9A C27G C31U C46G G51C it was 0.594; in that of G9A A15U A45U, 0.533.
In the case of G9A C11A G44A C46A it was at most 0.5; in that of G9A C24U G58C G67C, at most 0.5.
Turning to G9A C11U A36C, the yeast fitness is at most 0.5.
For G9A A69C A70C, the yeast fitness amounted to 1.04.
On to G9A C27G A43G C66G, for which the yeast fitness is 0.717.
Turning to G9A C11G U13G G23C C34U C49U U59C C66U, the yeast fitness was at most 0.5.
To G9A A36G C46U belongs 0.683.
For G9A C11G C22U A40G A70G, the yeast fitness was at most 0.5.
On to G9A C22U C61U A70C, for which the yeast fitness was at most 0.5.
Take G9A A42G C49A G58A: the yeast fitness is at most 0.5.
In the case of G9A A21U U28C G44A C55G it was at most 0.5; in that of G9A A36C G38A, at most 0.5; in that of G9A C11U C55G, 0.601.
Take G9A A36G C66U: the yeast fitness worked out at 0.77.
With G9A A40U G51C C66U G67U, the yeast fitness was at most 0.5.
Consider G9A A40C C66U, for which the yeast fitness was determined as 0.719.
Take G9A A37C G67C: the yeast fitness is at most 0.5.
In the case of G9A A20G U64C it was 0.674.
In the case of G9A A21U G39C it was at most 0.5; in that of G9A A40C G48C A57G, at most 0.5.
In the case of G9A C22A U47G C55A it was at most 0.5.
Consider G9A A36G G68U, for which the yeast fitness worked out at 0.743.
On to G9A C11G A40U G56A, for which the yeast fitness was at most 0.5.
In the case of G9A C22U U28C G44A G51C G58C, the yeast fitness is at most 0.5.
To G9A C11G U13G G23C G25A C34U U59C C66U belongs at most 0.5.
As to G9A C22A A65G, the yeast fitness was 0.617.
In the case of G9A C22G U35C A70G it was at most 0.5; in that of G9A A40G C60U, at most 0.5.
To G9A A57U A65C A69C belongs at most 0.5; to G9A C11A G38C G58A C60G, at most 0.5.
In the case of G9A C24G A40C G68A it was at most 0.5.
On to G9A C11A G50C C55A, for which the yeast fitness was at most 0.5.
Take G9A C24G A37G U59A G67A: the yeast fitness was at most 0.5.
In the case of G9A C11A A14C U16A C31A C61U it was at most 0.5; in that of G9A C11G U13G G23C C34U U59C C66U, 0.574; in that of G9A C11U C29A, 0.506.
For G9A C11A C34G A36G A65C, the yeast fitness was at most 0.5.
To G9A C11G U54C C55G G63C G67C belongs at most 0.5.
To G9A C22A U53A A57G C60A belongs at most 0.5; to G9A A57U, 0.672; to G9A C24U A40U A57U, 0.514.
To G9A C11A C30A A42C belongs 0.531; to G9A C22U C30A C49A C55A C61A C62U C66U, at most 0.5.
Regarding G9A A43U C49U, the yeast fitness worked out at 0.744.
For G9A A43C A69U A70C, the yeast fitness amounted to 0.782.
Regarding G9A A36C C49A C55U A57G A69U, the yeast fitness is at most 0.5.
For the variant G9A C11G U13C C27A C29U, the yeast fitness is at most 0.5.
To G9A C11G C24G U32G G52C belongs at most 0.5; to G9A C11G U32G A45G C49U U53A, 0.549.
As for G9A A20G G38A C62U, the yeast fitness is 0.676.
To G9A A43C A57U C66U belongs 0.516; to G9A C11G C33U A36G C55G, at most 0.5.
To G9A A15U G41A belongs at most 0.5; to G9A A21C G52A G56C C62G C66U, at most 0.5.
For the variant G9A C22U U53G, the yeast fitness was found to be 0.555.
In the case of G9A C24A U59A G67A it was at most 0.5; in that of G9A C22G U54C, 0.589; in that of G9A C22U C60G A65C, 0.648.
Turning to G9A A43C A57U, the yeast fitness is at most 0.5.
Regarding G9A A43C A57C, the yeast fitness was 0.569.
In the case of G9A C11U A42U U47C G51A A70C it was at most 0.5.
To G9A C11A A57G belongs at most 0.5.
For G9A C11G G68A, the yeast fitness is at most 0.5.
In the case of G9A C22U G48A C60G A65C it was at most 0.5.
In the case of G9A A65G it was 0.881; in that of G9A C11U A14G C29A, at most 0.5; in that of G9A C22G C31U, 0.683.
On to G9A A21C C46G C49G, for which the yeast fitness was at most 0.5.
In the case of G9A C11A C30A A42C G67C it was at most 0.5.
As for G9A C24U U32A, the yeast fitness was 0.564.
For the variant G9A C22G C31U C61A A65C C66A, the yeast fitness was at most 0.5.
In the case of G9A A21G G58C A70C it was at most 0.5; in that of G9A A40G C66U, at most 0.5.
On to G9A A21U C66G, for which the yeast fitness is at most 0.5.
As for G9A C11G U19C, the yeast fitness worked out at 0.536.
To G9A A43G belongs 0.987.
With G9A C11U, the yeast fitness amounted to 0.928.
To G9A C11G belongs 0.583.
In the case of G9A C11A it was 0.604; in that of G9A A45G G68C, 0.543.
Turning to G9A C22G G67A, the yeast fitness stood at 0.648.
To G9A A20U A21U belongs at most 0.5; to G9A A36C A45C, 0.602; to G9A C22U A43G U64A, at most 0.5.
Turning to G9A C11G C24G U32A, the yeast fitness was at most 0.5.
To G9A A36U G39A U54A belongs at most 0.5.
Turning to G9A C24U G38C G56C, the yeast fitness is at most 0.5.
With G9A A43C C62G, the yeast fitness was at most 0.5.
Take G9A A21U C31G: the yeast fitness is 0.573.
To G9A C22A U47G C55A U64C G67A belongs at most 0.5; to G9A C22G A65C, 0.679; to G9A A45C U53A G63C, at most 0.5.
Consider G9A A40C A45G A57G, for which the yeast fitness is at most 0.5.
With G9A A36G A43G, the yeast fitness was 0.748.
As to G9A A15U C29G C33U A36C G67A, the yeast fitness is at most 0.5.
Turning to G9A C11A A20G A42U G68C A70C, the yeast fitness was determined as 0.554.
Consider G9A C24G U28C A57C, for which the yeast fitness is at most 0.5.
In the case of G9A C11G C55G it was 0.562.
In the case of G9A C22G U35C C49G G68C, the yeast fitness is at most 0.5.
To G9A A15U C22A G25A G48A belongs at most 0.5.
To G9A A21U C24U C29U C49U belongs at most 0.5; to G9A A20G A42C G52C U54A, at most 0.5.
To G9A C11U A37G A45C belongs 0.603; to G9A C24U U32G A65C C66G, at most 0.5; to G9A A57U A65U, 0.532.
Consider G9A A43G G63A, for which the yeast fitness is at most 0.5.
In the case of G9A A36C A45C G63A it was at most 0.5; in that of G9A C24U G25C C30G G50C G56A C66U, at most 0.5.
